# Measured values reported in publication PMC3422889 (The Journal of organic chemistry, 2009).
# Like-named read-outs stand apart in the source and are kept apart here.
# Experiments:
# [1] = Picosecond pump-probe transient absorption, singlet and triplet lifetimes; assay type: physicochemical; conditions: for kpF rate constant for the photo-Favorskii process: calculated as φdis/3τ
# In short: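 Transient absorption used the femtosecond pump–supercontinuum probe method. Pump pulses were 266 nm, 1 μJ, <100 fs. The supercontinuum probe spanned 270–690 nm, with both beams focused to 0.2 mm on sample flowing through a 0.4 mm cell. Detection was by photodiode array. Spectra were corrected for chirp and solvent contribution. kpF was taken as φdis/3τ.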
# [2] = Quantitative photolysis, quantum yields for disappearance; assay type: physicochemical; conditions: for φdis (1-octanol): solvent 1-octanol
# In short: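 Test compound (1–9 mM) with caffeine or 4-acetamidophenol internal standard was dissolved in water, buffer, salt solution or solvent in quartz tubes. Samples were irradiated in a Rayonet reactor with two 3000 Å lamps, or at 350 nm for the TRIS pH 9.0/LiClO4 case. Aliquots taken every 30 s up to 5 min (<20% conversion) went to LC/UV or LC/MS/MS. Photon flux came from ferrioxalate actinometry. At least three independent runs were done.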
# [3] = Stern-Volmer quenching with potassium sorbate; assay type: physicochemical; conditions: H2O
# In short: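 pHP-GABA solutions (0.001–0.01 M) were diluted with potassium sorbate (0–0.1 M) in water. They were photolyzed under the quantum-yield conditions, and GABA-release quantum efficiencies were measured. KSV was the slope of φ0/φ versus [Q]. Triplet lifetime was derived assuming kq equals the diffusion rate, 7.2 × 10^9 […].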
# [4] = Nanosecond flash photolysis, decay of the 340-nm transient; assay type: physicochemical; conditions: water containing ca. 10 % ACN
# [5] = cited from earlier work
# [6] = Effect of H2O on the rate of disappearance of the 390-400 nm band; assay type: physicochemical; conditions: CH3CN cosolvent
# [7] = wholly aqueous solution; cited from earlier work
compound,measurement,setting,value
"NCCCC(=O)OCC(=O)c1ccc(O)cc1 [compound 1, pHP GABA]",1τ singlet lifetime,[1]; H2O,2.3 ps
same,3τ triplet lifetime,[1]; H2O,0.34 ns
same,kpF rate constant for the photo-Favorskii process,[1]; H2O,6.00 10^8 s^−1
same,φdis (1-octanol),[2],0.12
"NCCCC(=O)OCC(=O)c1ccc(O)c(OC(F)(F)F)c1 [compound 2, CF3O-pHP GABA]",3τ triplet lifetime,"[1]; 10% CH3CN/H2O, pump-probe",0.71 ns
same,3τ triplet lifetime,[1]; H2O,0.46 ns
same,kpF rate constant for the photo-Favorskii process,[1]; H2O,1.98 10^8 s^−1
same,KSV Stern-Volmer constant,[3],20 M⁻¹
same,quantum yield in 10% H2O:CH3CN,[2]; 10% (v:v) H2O:CH3CN,0.12
same,quantum yield in dry CH3CN,[2]; dry CH3CN,0.03
same,φdis (1-octanol),[2],0.14
same,release of the amino acid upon irradiation,"[2]; λ > 300 nm, aqueous media, ambient conditions",quantitatively released
same,kdec decay rate constant of the 340-nm transient,[4],~6.5e+06 s⁻¹
CCOP(=O)(OCC)OCC(=O)c1ccc(O)cc1 [pHP diethyl phosphate],3kdis,"[5]; 0.00 mol % H2O, CH3CN, ref B. Hellrung, J. Wirz unpublished",2.62 × 10^5 S^−1
same,3kdis,"[5]; 5.04 mol % H2O, CH3CN cosolvent, ref B. Hellrung, J. Wirz unpublished",2.72 × 10^6 S^−1
same,3kdis,"[5]; 7.51 mol % H2O, CH3CN cosolvent, ref B. Hellrung, J. Wirz unpublished",6.56 × 10^6 S^−1
same,3kdis,"[5]; 10.00 mol % H2O, CH3CN cosolvent, ref B. Hellrung, J. Wirz unpublished",1.15 × 10^7 S^−1
same,3kdis,"[5]; 15.03 mol % H2O, CH3CN cosolvent, ref B. Hellrung, J. Wirz unpublished",3.84 × 10^7 S^−1
same,3kdis,"[5]; 24.54 mol % H2O, CH3CN cosolvent, ref Phillips 14",1.11 × 10^8 S^−1
same,3kdis,"[5]; 34.05 mol % H2O, CH3CN cosolvent, ref Phillips 14",4.17 × 10^8 S^−1
same,3kdis,"[5]; 49.38 mol % H2O, CH3CN cosolvent, ref Phillips 14",7.81 × 10^8 S^−1
same,3kdis,"[5]; 55.64 mol % H2O, CH3CN cosolvent, ref Phillips 14",1.25 × 10^9 S^−1
same,3kdis,"[5]; 66.11 mol % H2O, CH3CN cosolvent, ref Phillips 14",1.89 × 10^9 S^−1
same,3kdis,"[5]; 89.77 mol % H2O, CH3CN cosolvent, ref Phillips 14",3.45 × 10^9 S^−1
same,3kdis,[6]; 74.53 mol % H2O,3.30 × 10^9 S^−1
same,3kdis,[6]; 95.14 mol % H2O,9.95 × 10^9 S^−1
same,3kdis,[6]; 100.00 mol % H2O,1.6 × 10^10 S^−1
same,3τ triplet lifetime,[7],60 ps
